Results: ChEMBL document CHEMBL4689842, “EUbOPEN Chemogenomics Library wave 1” (2021)

System: Fibroblast
Test: Multiplex assay against human fibroblast
Type: toxicity, cell-based
Procedure, shortened: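 Imaging took place on a CQ1 microscope at 37°C and 5% CO2 once compound had been added to live cells stained at seeding with Hoechst33342, BioTracker Green Microtubule Cytoskeleton Dye, MitoTracker Red and Annexin V Alexa Fluor 680. CellPathfinder machine-learning gating classed cells as Hoechst high-intensity objects or normal cells, classed normal cells as having healthy, pyknosed or fragmented nuclei, and classed pyknosed cells as mitotic or apoptotic. Tubulin, mitochondrial-mass and membrane-permeability phenotypes are per cents of the healthy-nucleus cells.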

[1] = 12 h, 1 µM, compound concentration 1 uM, replicate 1
[2] = 12 h, 1 µM, compound concentration 1 uM, replicate 2
[3] = 12 h, 10 µM, compound concentration 10 uM, replicate 1
[4] = 12 h, 10 µM, compound concentration 10 uM, replicate 2
[5] = 24 h, 1 µM, compound concentration 1 uM, replicate 1
[6] = 24 h, 1 µM, compound concentration 1 uM, replicate 2
[7] = 24 h, 10 µM, compound concentration 10 uM, replicate 1
[8] = 24 h, 10 µM, compound concentration 10 uM, replicate 2
[9] = 48 h, 1 µM, compound concentration 1 uM, replicate 1
[10] = 48 h, 1 µM, compound concentration 1 uM, replicate 2
[11] = 48 h, 10 µM, compound concentration 10 uM, replicate 1
[12] = 48 h, 10 µM, compound concentration 10 uM, replicate 2

## C=CC(=O)Nc1ccc2ncnc(Nc3ccc(OCc4cccc(F)c4)c(Cl)c3)c2c1.Cc1ccc(S(=O)(=O)O)cc1
[1]
  Population Apoptotic (%): 53%
  Population Fragmented Nuclei (%): 25%
  Population Healthy Nuclei (%): 37%
  Population Hoechst High Intensity Objects (%): 7%
  Population Membrane Permeable-Phenotype (%): 28%
  Population Mitochondria Different-Phenotype (%): 9%
  Population Mitotic Cells (%): 46%
  Population Normal (%): 92%
  Population Pyknosed Nuclei (%): 36%
  Population Tubulin-Different-Phenotype (%): 26%
  Total Cell Count: 120
[2]
  Population Apoptotic (%): 50%
  Population Fragmented Nuclei (%): 6%
  Population Healthy Nuclei (%): 84%
  Population Hoechst High Intensity Objects (%): 5%
  Population Membrane Permeable-Phenotype (%): 3%
  Population Mitotic Cells (%): 50%
  Population Normal (%): 94%
  Population Pyknosed Nuclei (%): 8%
  Population Tubulin-Different-Phenotype (%): 29%
  Total Cell Count: 77
[3]
  Population Apoptotic (%): 77%
  Population Fragmented Nuclei (%): 27%
  Population Healthy Nuclei (%): 38%
  Population Hoechst High Intensity Objects (%): 15%
  Population Membrane Permeable-Phenotype (%): 15%
  Population Mitochondria Different-Phenotype (%): 7%
  Population Mitotic Cells (%): 22%
  Population Normal (%): 84%
  Population Pyknosed Nuclei (%): 33%
  Population Tubulin-Different-Phenotype (%): 27%
  Total Cell Count: 122
[4]
  Population Apoptotic (%): 75%
  Population Fragmented Nuclei (%): 14%
  Population Healthy Nuclei (%): 79%
  Population Hoechst High Intensity Objects (%): 10%
  Population Membrane Permeable-Phenotype (%): 4%
  Population Mitochondria Different-Phenotype (%): 22%
  Population Mitotic Cells (%): 25%
  Population Normal (%): 89%
  Population Pyknosed Nuclei (%): 6%
  Population Tubulin-Different-Phenotype (%): 16%
  Total Cell Count: 69
[5]
  Population Apoptotic (%): 65%
  Population Fragmented Nuclei (%): 26%
  Population Healthy Nuclei (%): 42%
  Population Hoechst High Intensity Objects (%): 9%
  Population Membrane Permeable-Phenotype (%): 31%
  Population Mitochondria Different-Phenotype (%): 2%
  Population Mitotic Cells (%): 34%
  Population Normal (%): 90%
  Population Pyknosed Nuclei (%): 31%
  Population Tubulin-Different-Phenotype (%): 40%
  Total Cell Count: 123
[6]
  Population Apoptotic (%): 55%
  Population Fragmented Nuclei (%): 4%
  Population Healthy Nuclei (%): 84%
  Population Hoechst High Intensity Objects (%): 5%
  Population Membrane Permeable-Phenotype (%): 2%
  Population Mitochondria Different-Phenotype (%): 8%
  Population Mitotic Cells (%): 44%
  Population Normal (%): 94%
  Population Pyknosed Nuclei (%): 10%
  Population Tubulin-Different-Phenotype (%): 33%
  Total Cell Count: 90
[7]
  Population Apoptotic (%): 61%
  Population Fragmented Nuclei (%): 31%
  Population Healthy Nuclei (%): 39%
  Population Hoechst High Intensity Objects (%): 8%
  Population Membrane Permeable-Phenotype (%): 37%
  Population Mitochondria Different-Phenotype (%): 9%
  Population Mitotic Cells (%): 38%
  Population Normal (%): 91%
  Population Pyknosed Nuclei (%): 28%
  Population Tubulin-Different-Phenotype (%): 48%
  Total Cell Count: 118
[8]
  Population Apoptotic (%): 53%
  Population Fragmented Nuclei (%): 12%
  Population Healthy Nuclei (%): 69%
  Population Hoechst High Intensity Objects (%): 6%
  Population Membrane Permeable-Phenotype (%): 14%
  Population Mitochondria Different-Phenotype (%): 24%
  Population Mitotic Cells (%): 46%
  Population Normal (%): 93%
  Population Pyknosed Nuclei (%): 18%
  Population Tubulin-Different-Phenotype (%): 32%
  Total Cell Count: 77
[9]
  Population Apoptotic (%): 64%
  Population Fragmented Nuclei (%): 34%
  Population Healthy Nuclei (%): 48%
  Population Hoechst High Intensity Objects (%): 8%
  Population Membrane Permeable-Phenotype (%): 28%
  Population Mitochondria Different-Phenotype (%): 0%
  Population Mitotic Cells (%): 35%
  Population Normal (%): 91%
  Population Pyknosed Nuclei (%): 16%
  Population Tubulin-Different-Phenotype (%): 26%
  Total Cell Count: 112
[10]
  Population Apoptotic (%): 50%
  Population Fragmented Nuclei (%): 31%
  Population Healthy Nuclei (%): 65%
  Population Hoechst High Intensity Objects (%): 14%
  Population Membrane Permeable-Phenotype (%): 18%
  Population Mitochondria Different-Phenotype (%): 8%
  Population Mitotic Cells (%): 50%
  Population Normal (%): 85%
  Population Pyknosed Nuclei (%): 2%
  Population Tubulin-Different-Phenotype (%): 41%
  Total Cell Count: 106
[11]
  Population Apoptotic (%): 81%
  Population Fragmented Nuclei (%): 40%
  Population Healthy Nuclei (%): 50%
  Population Hoechst High Intensity Objects (%): 18%
  Population Membrane Permeable-Phenotype (%): 17%
  Population Mitochondria Different-Phenotype (%): 9%
  Population Mitotic Cells (%): 18%
  Population Normal (%): 81%
  Population Pyknosed Nuclei (%): 8%
  Population Tubulin-Different-Phenotype (%): 49%
  Total Cell Count: 154
[12]
  Population Apoptotic (%): 100%
  Population Fragmented Nuclei (%): 22%
  Population Healthy Nuclei (%): 76%
  Population Hoechst High Intensity Objects (%): 11%
  Population Membrane Permeable-Phenotype (%): 12%
  Population Mitochondria Different-Phenotype (%): 3%
  Population Mitotic Cells (%): 0%
  Population Normal (%): 88%
  Population Pyknosed Nuclei (%): 1%
  Population Tubulin-Different-Phenotype (%): 6%
  Total Cell Count: 86

## CN1CCCC(n2nc(Cc3ccc(Cl)cc3)c3ccccc3c2=O)CC1.Cl (stereo unspecified) [AZELASTINE HYDROCHLORIDE]
[1]
  Population Apoptotic (%): 47%
  Population Fragmented Nuclei (%): 25%
  Population Healthy Nuclei (%): 50%
  Population Hoechst High Intensity Objects (%): 11%
  Population Membrane Permeable-Phenotype (%): 26%
  Population Mitochondria Different-Phenotype (%): 9%
  Population Mitotic Cells (%): 52%
  Population Normal (%): 88%
  Population Pyknosed Nuclei (%): 23%
  Population Tubulin-Different-Phenotype (%): 65%
  Total Cell Count: 92
[2]
  Population Apoptotic (%): 25%
  Population Fragmented Nuclei (%): 6%
  Population Healthy Nuclei (%): 84%
  Population Membrane Permeable-Phenotype (%): 7%
  Population Mitochondria Different-Phenotype (%): 57%
  Population Mitotic Cells (%): 75%
  Population Pyknosed Nuclei (%): 8%
  Population Tubulin-Different-Phenotype (%): 68%
  Total Cell Count: 51
[3]
  Population Apoptotic (%): 74%
  Population Fragmented Nuclei (%): 26%
  Population Healthy Nuclei (%): 38%
  Population Hoechst High Intensity Objects (%): 18%
  Population Membrane Permeable-Phenotype (%): 13%
  Population Mitochondria Different-Phenotype (%): 55%
  Population Mitotic Cells (%): 25%
  Population Normal (%): 81%
  Population Pyknosed Nuclei (%): 34%
  Population Tubulin-Different-Phenotype (%): 93%
  Total Cell Count: 138
[4]
  Population Apoptotic (%): 57%
  Population Fragmented Nuclei (%): 14%
  Population Healthy Nuclei (%): 70%
  Population Hoechst High Intensity Objects (%): 4%
  Population Membrane Permeable-Phenotype (%): 84%
  Population Mitochondria Different-Phenotype (%): 98%
  Population Mitotic Cells (%): 42%
  Population Normal (%): 95%
  Population Pyknosed Nuclei (%): 15%
  Population Tubulin-Different-Phenotype (%): 100%
  Total Cell Count: 96
[5]
  Population Apoptotic (%): 40%
  Population Fragmented Nuclei (%): 31%
  Population Healthy Nuclei (%): 42%
  Population Hoechst High Intensity Objects (%): 10%
  Population Membrane Permeable-Phenotype (%): 36%
  Population Mitochondria Different-Phenotype (%): 11%
  Population Mitotic Cells (%): 59%
  Population Normal (%): 89%
  Population Pyknosed Nuclei (%): 25%
  Population Tubulin-Different-Phenotype (%): 66%
  Total Cell Count: 95
[6]
  Population Apoptotic (%): 50%
  Population Fragmented Nuclei (%): 7%
  Population Healthy Nuclei (%): 76%
  Population Hoechst High Intensity Objects (%): 8%
  Population Membrane Permeable-Phenotype (%): 10%
  Population Mitochondria Different-Phenotype (%): 57%
  Population Mitotic Cells (%): 50%
  Population Normal (%): 91%
  Population Pyknosed Nuclei (%): 15%
  Population Tubulin-Different-Phenotype (%): 50%
  Total Cell Count: 57
[7]
  Population Apoptotic (%): 84%
  Population Fragmented Nuclei (%): 32%
  Population Healthy Nuclei (%): 53%
  Population Hoechst High Intensity Objects (%): 18%
  Population Membrane Permeable-Phenotype (%): 17%
  Population Mitochondria Different-Phenotype (%): 62%
  Population Mitotic Cells (%): 15%
  Population Normal (%): 81%
  Population Pyknosed Nuclei (%): 14%
  Population Tubulin-Different-Phenotype (%): 90%
  Total Cell Count: 161
[8]
  Population Apoptotic (%): 95%
  Population Fragmented Nuclei (%): 16%
  Population Healthy Nuclei (%): 58%
  Population Hoechst High Intensity Objects (%): 4%
  Population Membrane Permeable-Phenotype (%): 98%
  Population Mitochondria Different-Phenotype (%): 100%
  Population Mitotic Cells (%): 4%
  Population Normal (%): 95%
  Population Pyknosed Nuclei (%): 25%
  Population Tubulin-Different-Phenotype (%): 100%
  Total Cell Count: 96
[9]
  Population Apoptotic (%): 58%
  Population Fragmented Nuclei (%): 38%
  Population Healthy Nuclei (%): 41%
  Population Hoechst High Intensity Objects (%): 11%
  Population Membrane Permeable-Phenotype (%): 28%
  Population Mitochondria Different-Phenotype (%): 11%
  Population Mitotic Cells (%): 41%
  Population Normal (%): 88%
  Population Pyknosed Nuclei (%): 20%
  Population Tubulin-Different-Phenotype (%): 54%
  Total Cell Count: 95
[10]
  Population Apoptotic (%): 75%
  Population Fragmented Nuclei (%): 31%
  Population Healthy Nuclei (%): 61%
  Population Hoechst High Intensity Objects (%): 8%
  Population Membrane Permeable-Phenotype (%): 10%
  Population Mitochondria Different-Phenotype (%): 1%
  Population Mitotic Cells (%): 25%
  Population Normal (%): 91%
  Population Pyknosed Nuclei (%): 7%
  Population Tubulin-Different-Phenotype (%): 73%
  Total Cell Count: 123
[11]
  Population Apoptotic (%): 90%
  Population Fragmented Nuclei (%): 40%
  Population Healthy Nuclei (%): 52%
  Population Hoechst High Intensity Objects (%): 30%
  Population Membrane Permeable-Phenotype (%): 13%
  Population Mitochondria Different-Phenotype (%): 34%
  Population Mitotic Cells (%): 10%
  Population Normal (%): 69%
  Population Pyknosed Nuclei (%): 6%
  Population Tubulin-Different-Phenotype (%): 84%
  Total Cell Count: 207
[12]
  Population Apoptotic (%): 66%
  Population Fragmented Nuclei (%): 38%
  Population Healthy Nuclei (%): 57%
  Population Hoechst High Intensity Objects (%): 25%
  Population Membrane Permeable-Phenotype (%): 22%
  Population Mitochondria Different-Phenotype (%): 39%
  Population Mitotic Cells (%): 33%
  Population Normal (%): 74%
  Population Pyknosed Nuclei (%): 3%
  Population Tubulin-Different-Phenotype (%): 88%
  Total Cell Count: 253
